ChEMBL document CHEMBL3621120, “Discovery of ((4-(5-(Cyclopropylcarbamoyl)-2-methylphenylamino)-5-methylpyrrolo[1,2-f][1,2,4]triazine-6-carbonyl)(propyl)carbamoyloxy)methyl-2-(4-(phosphonooxy)phenyl)acetate (BMS-751324), a Clinical Prodrug of p38α MAP Kinase Inhibitor” (J Med Chem, 2015)

Experiments:
Rattus norvegicus [1] = experiment: Bioavailability in Sprague-Dawley rat assessed as plasma BMS-582949 level at 10 mg/kg, po dose equivalent to BMS-582949 after 24 hrs by LC/MS/MS method; assay type: ADME, organism-based; conditions: in vivo
Rattus norvegicus [2] = experiment: Inhibition of LPS-induced TNFalpha level in Lewis rat at 0.03 to 10 mg/kg, po dose equivalent to BMS-582949 dosed 1 hr before LPS challenge and measured 90 mins post LPS challenge by ELISA method; assay type: functional
Summary of the method: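 Male Lewis rats (200-250 g) dosed orally 1 h before IP injection of 10ug E. coli O111:B4 LPS in 1.0 mL sterile saline; prodrug as suspension in 0.75% Methocel, 0.1% Tween 80, parent in PEG 300, controls given vehicle. Blood taken 90 min after LPS; serum TNF measured by ELISA; ED50 expressed as parent equivalent.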

Cynomolgus monkey [3] = experiment: AUC in cynomolgus monkey assessed as plasma BMS-582949 level at 30 mg/kg, po dose equivalent to BMS-582949 after 24 hrs by LC/MS/MS method; assay type: ADME, organism-based, Macaca fascicularis; design: time < 24 hr, dose 30 mg/kg, route oral; conditions: in vivo
Summary of the method: (§1)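 Three overnight-fasted male cynomolgus monkeys (4.2-5.2 kg) given prodrug by oral gavage at 10 or 30 mg/kg, 5 mL/kg methocel suspension, one-week washout between doses. Femoral artery blood pre-dose and 0.25-24 h post-dose; plasma (centrifuged 4 °C) stored -20 °C and analysed by LC/MS/MS for parent.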

Rattus norvegicus [4] = experiment: Cmax in Sprague-Dawley rat assessed as plasma BMS-582949 level at 100 mg/kg, po dose equivalent to BMS-582949 after 24 hrs by LC/MS/MS method; assay type: ADME, organism-based; design: dose 100 mg/kg, route oral; conditions: in vivo
Rattus norvegicus [5] = experiment: Cmax in Sprague-Dawley rat assessed as plasma BMS-582949 level at 1 mg/kg, po dose equivalent to BMS-582949 after 24 hrs by LC/MS/MS method; assay type: ADME, organism-based; design: dose 1 mg/kg, route oral; conditions: in vivo
[6] = target: T1, Alkaline phosphatase, placental type (Homo sapiens, UniProt P05187); experiment: Stability assessed as human placental ALP-mediated drug degradation by measuring compound remaining level in pH 7.5 tris buffer at 10 uM incubated for 0.25 hrs in presence of HALT phosphatase inhibitor cocktail by LC/MS/MS method; assay type: ADME; conditions: pH 7.5, with HALT phosphatase inhibitor cocktail, read-out: Stability
T1 sequence (P05187 whole entry): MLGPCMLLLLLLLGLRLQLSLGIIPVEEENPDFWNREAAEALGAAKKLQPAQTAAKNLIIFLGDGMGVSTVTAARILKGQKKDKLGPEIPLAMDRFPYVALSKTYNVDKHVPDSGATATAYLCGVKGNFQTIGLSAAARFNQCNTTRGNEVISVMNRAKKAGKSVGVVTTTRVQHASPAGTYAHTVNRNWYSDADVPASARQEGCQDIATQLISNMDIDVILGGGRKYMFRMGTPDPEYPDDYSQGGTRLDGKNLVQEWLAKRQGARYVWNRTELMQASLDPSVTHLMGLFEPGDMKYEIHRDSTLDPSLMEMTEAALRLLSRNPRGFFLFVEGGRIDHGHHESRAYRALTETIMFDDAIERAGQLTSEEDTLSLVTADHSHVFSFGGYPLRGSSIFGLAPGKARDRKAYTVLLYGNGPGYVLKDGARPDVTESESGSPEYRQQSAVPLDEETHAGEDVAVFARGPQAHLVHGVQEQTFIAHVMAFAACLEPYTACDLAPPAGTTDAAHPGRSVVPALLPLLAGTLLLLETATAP
Summary of the method: (§2)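 Human placental alkaline phosphatase (1 unit/mL) incubated with compound at 10 µM in 89 mM tris buffer, pH 7.5, 37 °C; reactions in triplicate started by compound addition, sampled at 0, 15, 30, 60 min. For inhibition, HALT phosphatase inhibitor cocktail (100x dilution) added before compound. Samples quenched into EDTA, acetonitrile added, centrifuged, remaining compound measured by LC/MS/MS.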

Liver carboxylesterase = target: T2, Liver carboxylesterase (Sus scrofa, UniProt Q29550); experiment: Stability assessed as porcine liver esterase-mediated drug degradation by measuring compound remaining level in pH 7.4 potassium phosphate buffer at 10 uM incubated for 0.25 hrs by LC/MS/MS; assay type: ADME, tissue-based; conditions: pig, read-out: Stability
T2 sequence (Q29550 whole entry): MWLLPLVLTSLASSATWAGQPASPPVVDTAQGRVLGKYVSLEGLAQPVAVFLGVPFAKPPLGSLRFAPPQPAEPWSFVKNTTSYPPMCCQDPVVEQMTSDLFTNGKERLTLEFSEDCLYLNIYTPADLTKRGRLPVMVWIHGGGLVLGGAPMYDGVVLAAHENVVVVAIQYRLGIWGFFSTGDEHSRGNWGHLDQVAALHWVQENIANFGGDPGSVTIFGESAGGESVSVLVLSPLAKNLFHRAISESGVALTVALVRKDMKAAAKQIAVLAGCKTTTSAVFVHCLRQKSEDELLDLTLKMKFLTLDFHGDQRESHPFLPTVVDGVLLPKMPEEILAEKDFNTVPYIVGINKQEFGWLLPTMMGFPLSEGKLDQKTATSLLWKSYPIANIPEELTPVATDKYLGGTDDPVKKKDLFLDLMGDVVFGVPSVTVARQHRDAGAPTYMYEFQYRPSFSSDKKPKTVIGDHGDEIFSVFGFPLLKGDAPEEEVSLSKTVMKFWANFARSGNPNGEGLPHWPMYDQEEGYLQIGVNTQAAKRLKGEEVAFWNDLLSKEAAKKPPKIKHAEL
Summary of the method: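 Porcine liver esterase with substrate at 10 µM in 89 mM potassium phosphate pH 7.4, 37 °C. Reaction started by adding compound. Aliquots taken at 0, 15, 30 and 60 min and quenched with acetonitrile. After centrifugation at 4 °C, percent remaining quantified by LC/MS/MS.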

[7] = target: T1, Alkaline phosphatase, placental type; experiment: Stability assessed as human placental ALP-mediated drug degradation by measuring compound remaining level in pH 7.5 tris buffer at 10 uM incubated for 1 hr by LC/MS/MS method; assay type: ADME; conditions: read-out: Stability
Summary of the method: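 Human placental ALP at 1 unit/mL, test compound at 10 µM in 89 mM tris pH 7.5, 37 °C. Run in triplicate, started by adding compound. Aliquots taken at 0, 15, 30 and 60 min and quenched into 10 mM EDTA plus acetonitrile. After centrifugation at 4 °C, percent remaining measured by LC/MS/MS.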

Cynomolgus monkey [8] = experiment: Bioavailability in cynomolgus monkey assessed as plasma BMS-582949 level at 30 mg/kg, po dose equivalent to BMS-582949 after 24 hrs by LC/MS/MS method; assay type: ADME, organism-based, Macaca fascicularis; conditions: in vivo; summary of the method: as §1
[9] = target: T1, Alkaline phosphatase, placental type; experiment: Stability assessed as human placental ALP-mediated drug degradation by measuring compound remaining level in pH 7.5 tris buffer at 10 uM incubated for 0.25 hrs by LC/MS/MS method; assay type: ADME; conditions: read-out: Stability; summary of the method: as §2
Cynomolgus monkey [10] = experiment: Bioavailability in cynomolgus monkey assessed as plasma BMS-582949 level at 10 mg/kg, po dose equivalent to BMS-582949 after 24 hrs by LC/MS/MS method; assay type: ADME, organism-based, Macaca fascicularis; conditions: in vivo; summary of the method: as §1

F (Rattus norvegicus [1]): 103%
AUC (Cynomolgus monkey [3]): 96 µM·h
Cmax (Rattus norvegicus [4]): 122 µM
Cmax (Rattus norvegicus [5]): 0.4 µM
remaining at 0.25 h, 10 µM [6]: 100%
remaining at 0.25 h, 10 µM (Liver carboxylesterase): 100%
remaining at 1 h, 10 µM [7]: 10.9%
F (Cynomolgus monkey [8]): 69%
remaining at 0.25 h, 10 µM [9]: 12.5%
F (Cynomolgus monkey [10]): 51%
SMILES: CCCN(C(=O)OCOC(=O)Cc1ccc(OP(=O)(O)O)cc1)C(=O)c1cn2ncnc(Nc3cc(C(=O)NC4CC4)ccc3C)c2c1C
ED50 (Rattus norvegicus [2]): 0.89 mg
inhibition (Rattus norvegicus [2]): Dose-dependent effect
